According to publication PMC6586500 (SLAS discovery : advancing life sciences R & D, 2019):
Square brackets hold non-standard residues; d marks the D form. Peptide text beside a SMILES is read from it. * marks the point of attachment. Benzoyl(4-tBu) = CC(C)(C)c1ccc(C(=O)*)cc1; Lys(Et2) = CCN(CC)CCCC[C@H](N)C(=O)O

Columns and labels:
[1] = target: T1, CBX2 (Homo sapiens, UniProt Q14781); assay: TR-FRET competition assay, CBX2 chromodomain with UNC4195 tracer; assay type: binding
T1 sequence (Q14781 9-66): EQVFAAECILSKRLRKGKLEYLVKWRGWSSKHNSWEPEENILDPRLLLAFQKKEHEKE
How it was run: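 His-tagged protein, biotinylated tracer and TR-FRET reagent (Eu-streptavidin, anti-6X-His ULight antibody) premixed in 20 mM Tris pH 7.5, 150 mM NaCl, 0.05% Tween 20, 2 mM DTT. Added to plates pre-stamped from 10 mM DMSO stocks (100X). Shaken 1 min, spun 1000 x g 2 min, 1 h dark. DMSO and competitor full-column controls per plate. Follow-up used 10-point threefold dilutions and a four-parameter fit for IC50.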

[2] = target: T2, MPP8 (Homo sapiens, UniProt Q99549); assay: TR-FRET competition assay, MPP8 chromodomain with H3K9me3 tracer; assay type: binding
T2 sequence (Q99549 55-116): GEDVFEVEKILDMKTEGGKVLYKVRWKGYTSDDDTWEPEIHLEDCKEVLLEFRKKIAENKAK
How it was run: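 His-tagged protein plus biotinylated tracer peptide with Eu-streptavidin and anti-6X-His ULight antibody, in 20 mM Tris pH 7.5, 150 mM NaCl, 0.05% Tween 20, 2 mM DTT; 10 µL total. Test compound: 16-point threefold dilution in buffer, in triplicate. Mixed, centrifuged, equilibrated 1 h in the dark, then read. Percent inhibition relative to DMSO (0%) and 100 µM competitor (100%); four-parameter fit gives IC50.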

[3] = target: T3, CBX7 (Homo sapiens, UniProt O95931); assay: TR-FRET competition assay, CBX7 chromodomain with UNC4195 tracer; assay type: binding
T3 sequence (O95931 8-62): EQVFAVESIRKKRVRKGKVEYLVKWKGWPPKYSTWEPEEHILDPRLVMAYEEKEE

[4] = target: CBX5 (Homo sapiens, UniProt P45973); conditions: affinity of CBX5 for H3K9me3; cited from earlier work
Chain of CBX5 (P45973 18-75): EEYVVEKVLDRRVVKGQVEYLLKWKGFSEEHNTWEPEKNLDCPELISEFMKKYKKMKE

[5] = target: T2, MPP8; conditions: MPP8 binding the tracer peptide H3K9me3; cited from earlier work

Row | Molecule | IC50 [1] | inhibition ([1]; single-dose 25 µM, pilot screen in duplicate, 100% = 100 µM UNC3866) | IC50 [2] | IC50 [3] | Kd [4] | affinity [5]
1 | CCN(CC)CCCC[C@H](NC(=O)[C@H](CC(C)C)NC(=O)[C@H](C)NC(=O)[C@H](Cc1ccccc1)NC(=O)c1ccc(C(C)(C)C)cc1)C(=O)N[C@@H](CO)C(=O)OC [UNC3866] ({Benzoyl(4-tBu)}-FAL[Lys(Et2)]S-OMe) | 1.5 µM | 100% | 1 µM | 0.06 µM | – | –
2 | ARTKQTARK(Me3)STGGKAPRKQL-K(Biotin)-NH2 [H3K9me3] | – | – | – | – | ~30 µM | sub-micromolar
